Measurements published in the EternaBench riboswitch data.

Tested on: MS2 coat protein
Assay: apparent Kd, MS2 coat protein; higher = weaker binding; RNA-MaP array; FMN 200 µM where present
In short: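 SNAP-549-labelled MS2 coat protein, doubled from 0.7 or 1.5 nM to 3 µM, was titrated over designs transcribed by stalled E. coli RNA polymerase on Illumina sequencing-chip clusters. Titrations were run without and then with constant ligand in 100 mM Tris-HCl pH 7.5, 80 mM KCl, 4 mM MgCl2, BSA, DTT, yeast tRNA and Tween-20. The apparent Kd is the median of filtered per-cluster fits to green signal normalised to red-channel RNA signal and control-cluster median Fmax.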

[1] = designed as: OFF switch for flavin mononucleotide, no ligand
[2] = ligand present: flavin mononucleotide, designed as: OFF switch for flavin mononucleotide
[3] = designed as: ON switch for flavin mononucleotide, no ligand
[4] = ligand present: flavin mononucleotide, designed as: ON switch for flavin mononucleotide

Row | Sequence | apparent Kd [1] [nM] | apparent Kd [2] [nM] | apparent Kd [3] [nM] | apparent Kd [4] [nM]
1 | GUGACGAAUGUAGGAUAUGCUGAGGAUAACUCAGCAGAAGGACAUGAGGAUCACCCAUGUACUAUGAGUGAAUAAUAACGUCAC | 82.2 | 756 |  | 
2 | AGUUUACAUGAGGAUCACCCAUGUGAGGAUAUGGUUUCGCUGGCCGUAGCCAGUGGAACCAGAAGGCGCAUGAU | 76 | 349 |  | 
3 | GGAUGAUUAAUAGGAUAUUAGUUGUAAAAUGUUUAAGAAGGAUUAAUGAUUUAAACGACCAGUUACAUGAGGAUCACCCAUGUU |  |  | 27.9 | 21.4
4 | AAACACGGACAUGAGGAUCACCCAUGUGGCGAAAGCCUUGGAAGAAGGCCGUAUGCAAAGCAUACGGAGGAUAUUCAUACCGUG |  |  | 15.6 | 5.85
5 | GCUGCAUAGGCAGGAUAUGCAAAAAACGAUGCAAAGCAUCGAAAAAAAACAUGAGGAUCACCCAUGUAGAAGGGCCUGUGCAGU | 22.6 | 20.8 |  | 
6 | GGGAUGUGAGGAUAUACAUGAACUAUCCACUGUGCUGGGCCACAUGAGGAUCACCCAUGUAGAAGGUACGCCCA | 66.2 | 168 |  | 
7 | UUGGACGUCGUAGGAUAUGUAGGAUAUUCCUACAUGAGGAUCACCCAUGUUGACAUGGAAGAAGCACAGAAGGACGAUGUCCAU |  |  | 150 | 6.6
8 | UGUUACUAGUAAGGAUAUACUUGCGAUAAGCUUGUAGAAGGUACAGUCUUUUGUAUAACAUGUUUACAUGAGGAUCACCCAUGU |  |  | 9.71 | 8.78
9 | CCCUCAACAUGAGGAUCACCCAUGUAGGAUAUCGCUAUUGUAAUCAUGAAACAUGAUUACAAUAGCGAGAAGGACAUAUGUUUU | 25.9 | 127 |  | 
10 | GUGGUUGUCGUAGGAUAUGUAGGAUAUUCCUACAUGAGGAUCACCCAUGUUCGCAUGGAAGAAGGACAGAAGGACGAUGACCAC |  |  | 1250 | 10.2
11 | UUAUUAGGACAGAAGGGUAGACAUGAGGAUCACCCAUGUAAUAUAAGGUGCAGGAUAUGUAAUAAUUGAGAUUCAUCAUUUUGC |  |  | 198 | 142
12 | GUAGAGUAGUGAGGAUAUACGAGAUCGAUAGAUCGGCGAUCCAUUAAUACAUGAGGAUCACCCAUGUAGAAGGCACUUCUCUAC | 6.31 | 76.7 |  | 
13 | UAGAUGGGAGGAUAUACGUAGAUGCAGGUUCGUGUGGUUCUACAUGAGGAUCACCCAUGUAGAAGGCCCGUCUU | 16.6 | 27.5 |  | 
14 | ACUAGAUGAGGAUAUGCAUAUUUUCGUGUUCUUCUAGAUUAACAUGAGGAUCACCCAUGUAGAAGGCGUCUGGU | 30.7 | 62 |  | 
15 | AAAAGACAUGAGGAUCACCCAUGUCAAGACGUGGGAGGAUAUGUAUGGAAACCAGACUGUACAGAAGGCCUUUGUC |  |  | 46.8 | 20.1
16 | GGAGCUCCUGACAUGAGGAUCACCCAUGUUCACUUAUUAAAUCAGGAUAUCCUCUCGAAACGAGAGGAGAAGGGAUAUGCUCCU |  |  | 7.58 | 7.04
17 | ACAUGAGGAUCACCCAUGUAGAAUGAAGAAGGUACUAUAUAGAUAUACACCCUAUGUCUAUAUAGUAAGGAUAUUCUAAUAAUU |  |  | 6.45 | 6.35
18 | GGUACUCAAAGAGUACCAAUACGAACAUGAGGAUCACCCAUGUAGGAUAUGCUACUCAAAGAGUAGCAGAAGGACAUGUGCCUA | 19.1 | 106 |  | 
19 | GGAAGACAAAGUCUUCCAUAACGAACAUGAGGAUCACCCAUGUAGGAUAUGCUUCUCAAAGAGAAGCAGAAGGACAUGUGUCUU | 29.7 | 137 |  | 
20 | UAAUUUAUACAGAAGGGAAACAUGAGGAUCACCCAUGACAUGAGGAUCACCCAUGUUUAAUUAUUUCAGGAUAUGUAAAAUAAU |  |  | 159 | 70.5
21 | UUAUUUUUACAGAAGGUUUAAUAAUAUAUAUGAGAAGGAUAUGUAACAUGAGGAUCACCCAUGUUUCACCCAUAUGAGGAUCAU | 8.2 | 7.27 |  | 
22 | AUUAUACAUGAGGAUCACCCAUGUAAUUAAUUAAUUAAGAUCAAGGAUAUCAGCUCGAAUAGAGCUGAGAAGGUGAUCACAUGU |  |  | 330 | 287
23 | AAAUAGCGAGGAUAUACAUGAGGAUCACCCAUGUGGACUGAUGUCGCAUGAUUCAGUGGUAGAAGGUGCUCAAA | 90.4 | 127 |  | 
24 | UCGUGAGGGACAGGAUAUGGACAUGAGGAUCACCCAUGUACAUGGGAAUAUAUACUGAAUUUAUACUAGAAGGGUUACAUAAAU | 21.6 | 16.1 |  | 
25 | AAUAUGUUGCAGAAGGUUAUAUUUAUUUAGUACCUCAUGACAUGAGGAUCACCCAUGUUAAUGUUGAAGGAUAUGCAAUAUAUU | 14.1 | 13.6 |  | 
26 | GGAUAGGACAGAGGAUAUACGUGCUAGCGAUACUAGCAAAAUUUCCUCACAUGAGGAUCACCCAUGUAGAAGGCUGUCCUAUCG | 15.7 | 427 |  | 
27 | AUCAGCUCGUCAGGAUAUACGUCACUGCGUCAGCAGUGCGGUAAGAUCACAUGAGGAUCACCCAUGUAGAAGGGACGAGCUGAU | 6.4 | 20.1 |  | 
28 | CGAAAUGAUAGAGGAUAUGUUUUACAUGAGGAUCACCCAUGUGUACAUGGAUUAAUAUAUAAGUAACAGAAGGCUAUUCAAUCG | 18.6 | 17.3 |  | 

Row | Sequence | apparent Kd [1] [nM] | apparent Kd [2] [nM] | apparent Kd [3] [nM] | apparent Kd [4] [nM]
29 | UUACAGCACGGGUAGGAUAUGUAGGGUGGUACAUGAGGAUCACCCAUGUAUCCACCCUUCGAACGGCAGAAGGGCCUGUCACUGC |  |  | 16.7 | 17
30 | UUUUUUUGCUGAGGAUAUAGCGCGCGUUUUGCGCUAGAAGGCAGACAUGUGGUUCACCCAUGUACAUGAGGAUCACCCAUGUUA |  |  | 552 | 301
31 | AUUAUAUAGAGAGGAUAUAGAAUAUUAUUUUAACAUGAGGAUCACCCAUGUAACCUUAUGUGUAGCUAGAAGGCUCAUUUAUUA | 42.2 | 74.2 |  | 
32 | UUGCGGUAGGAGAAGGACAGAGGCUUCAUUACAUACAUGAGGAUCACCCAUGUAGGAUAUCCUACCUCACGCGGCCUCCUCCUG | 6.9 | 10.3 |  | 
33 | AGAAACUACGAGAAGGACAUGAAAAGUGCCGCAAACAUGAGGAUCACCCAUGUAGGAUAUCGUAGUUUCAGGAUCGUGAGAUCA | 15.8 | 108 |  | 
34 | GUCAGCUCGUGAGGAUAUACAACACUGCUUCGGCAGUAUAUUAAGAUCACAUGAGGAUCACCCAUGUAGAAGGCACGAGCUGAU | 15 | 284 |  | 
35 | GCAUAUGUCGUCUACAUGAGGAUCACCCAUGUUGAUAAACAUGAGGAUAUUGAUAAGAAUUGUAUCGAGAAGGUAUGUAGGUGC |  |  | 258 | 347
36 | UAUAUAUAGUAAGGAUAUGUAAUUAGUUUAUAAACAGAAGGUACUGACAUGAGGAUCACCCAUGUUUUAGUGUGGGCAUGUAGA | 87.7 | 134 |  | 
37 | UUAAUGUGAGGAUAUGGUAAAGAUAAGAUGAUGAAAGAACUCCAGAAGGCACAUGAGGAUCACCCAUGUAGAUG | 39.5 | 86.6 |  | 
38 | UCGGGCGUAGGAUAUGCUAUCACGGACAUGAGGAUCACCCAUGUCAGAUGUCCGGGCGAGGCAGAAGGGCGGUUUU | 74.1 | 120 |  | 
39 | UCGCUCCGUGUAGGAUAUCGUUGUAUUCUGCGGCGAGAAGGACAUGAGGAUCACCCAUGUAUGUUAUUAUCACGCGUGGCGCAA | 21 | 18.9 |  | 
40 | AUAUAUAAUAAGAAGGUGCCAGCGAGAGCUGCACAUGAGGAUCACCCAUGUUGUCGGUGACGACGCAAGGAUAUUAUUAUAUAU |  |  | 56.8 | 18.5
41 | AGUUAAUAUCGAGGAUAUCUCAUGGAGACAUGAGGAUCACCCAUGUGAAUGGGAGAAGGCGAUAUUAACAGCAUGUUACAUGCA |  |  | 284 | 21.2
42 | UUGUUAGGGAGAGGAUAUUGACAUGAGGAUCACCCAUGUAUUUGGGAGUGUUUACUGAAUUCUCACGAGAAGGCUUACGAAUUU | 550 | 471 |  | 
43 | AAGUCGACGGUGAGGAUAUAGGUCGAACGACAGAUCUAGAAGGCACAUGAGGAUCACCCAUGUGGGUAACGUCG | 19.6 | 28.4 |  | 
44 | GGAUGUCUGGAGGAUAUACAGACUAUUAGAUCAGUAGAAGGUCAGACAUGAGGAUCACCCAUGUUAGUGUAUCC | 52 | 473 |  | 
45 | GCUGCGCGAGGAUAUGCGGUUUGCGCUGUGGCCCGUGGCGUACAUGAGGAUCACCCAUGUAGAAGGCGUGCGGG | 11.6 | 12.1 |  | 
46 | UUAUUAUGUGUAGGAUAUGCAUAUUAUUAUUAUGCAGAAGGACAUGAGGAUCACCCAUGUAUAUUAUUAAUAUAUAUUAUAUAU | 13.9 | 15.7 |  | 
47 | AAGAAGUGAGGAUAUGCUGCUCGUCACUUGCGUGAUGAGUAGCAGAAGGCACAUGAGGAUCACCCAUGUGAAAA | 26 | 43.3 |  | 
48 | UUACUCAUGUAAGGAUAUGUAGCCGAAACGGCUGCAGAAGGUACUAAAAUACAUGAGGAUCACCCAUGUCUUUUUAAUUUAGAC |  |  | 216 | 50.9
49 | AUCGAACAUGAGGAUCACCCAUGUCAGUCGAACCAAGGAUAUGGGCAGGGUUCUCUUGCACCAGAAGGUGGCUAAA |  |  | 56.9 | 95.7
50 | CAGCUGAAUGUGAGGAUAUCUAGAGCUUCGGCUCUAGAGAAGGCACAUGAGGAUCACCCAUGUCUCAACAGCUG | 39.2 | 296 |  | 
51 | UAAUAUUUAUGAUAUUAUUACAUUAGAAGGCUAUACAUGUGGAUACAUGAGGAUCACCCAUGUAUAGAGGAUAUAGACAUAUAU | 357 | 537 |  | 
52 | AUGCUUCACACAGGAUAUACAUGAGGAUCACCCAUGUGUCCUCCGUAGCUGACACGAGCUACGCGGUAGAAGGGUGUGAAGCAU | 91 | 698 |  | 
53 | AAAACACAUGAGGAUCACCCAUGUGAGGAUAUGCUAUGGAAAAUAAAAAUAAAACAUAGCAGAAGGCACAAAGG | 62.5 | 152 |  | 
54 | ACACUGCGAGGAUAUACAUGAGGAUCACCCAUGUGUCGGCAGGUACGGUAGCACUAGUGUAGAAGGCGCAUUGG | 24.6 | 42 |  | 
55 | GGUUGGCAGCUAGGAUAUGGGCGGUCACAUGAGGAUCACCCAUGUCAACAUCAAAACCAGAUUAACCAGAAGGAGCUGCGGGUU |  |  | 14.8 | 87.7
